Assay results: PubChem BioAssay
A number with no mark means an inactive call. The source made the active and inactive calls.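 The calls were made as follows, unless noted: active = viability at or below 30% in both replicate assays; inconclusive = viability at or below 30% in just one of the two assays; inactive = the rest.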

Assay: HUVEC growth inhibition – cell-based, human, primary screen (AID 575);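 also: 100% = median of untreated cell wells with 0.1% DMSO on each plate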
Settings: HUVEC proliferation, CellTiter-Glo luminescence, 72 h; at 10 µM; active compounds read low
Procedure, shortened: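 Material: primary human umbilical vein endothelial cells / Schedule: 72 h exposure, 37 °C, 5% CO2, 30 min RT equilibration / Signal: ATP-based CellTiter-Glo luminescent read / Read-out basis: percent of median DMSO-control luminescence / Control set: 32 DMSO-only cell-control wells (high), 32 MePR drug-control wells (low) per plate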

| SMILES | viability [%] |
| --- | --- |
| CN=C1CC(C)(C)CC(=O)/C1=C(/O)CCC(=O)NC | 95.5 |
| CC(C)(C)NC(=O)Cn1nnc(-c2cccs2)n1 | 101 |
| Nc1nnc(SCC(=O)N2CCc3ccccc32)n1-c1ccccc1 | 82 |
| O=C(CSc1ncnc2c1oc1ccccc12)Nc1ccccc1F | 72 |
| O=C(Nc1cccc(C(F)(F)F)c1)c1cccnc1N1CCCC1 | 102 |
| Cc1cc(C(F)(F)F)nn1Cc1ccc(C(=O)NCc2ccco2)o1 | 95.3 |
| O=C(C1CCCN(S(=O)(=O)c2cccnc2)C1)N1CCN(c2ccccn2)CC1 (stereo not given) | 103 |
| O=C(CCn1c(=S)[nH]c2cc3c(cc2c1=O)OCO3)N1CCN(C2CCCCC2)CC1 | 93.8 |
| CC(C)CC(=O)CN1C(=O)C2(OCCO2)c2ccccc21 | 101 |
| CNC(=O)CN(C#N)c1nc(N(C)C)nc(N(C)C)n1 | 98.5 |
| O=C(Oc1ccc2c(c1)CCC2)N1CCOCC1 | 99.9 |
| CCCn1c(N2CCN(CC(=O)Nc3ccc4c(c3)OCCO4)CC2)nc2ccccc21 | 87.4 |
| COCc1ccccc1Cn1cnc2c1c(=O)n(C)c(=O)n2C | 85.8 |
| O=C(Nc1ccc(N2CCOCC2)cc1)c1cc2ccccc2o1 | 109 |
| COc1ccc(N2C(=O)CC(NC3CC3)C2=O)cc1 (stereo not given) | 94.7 |
| COc1cccc(C(=O)NCc2nnc(SCC(=O)Nc3nccs3)n2-c2ccccc2)c1 | 92.9 |
| COCCCN1C(=O)C(O)=C(C(=O)c2ccco2)C1c1ccc(Br)cc1 (stereo not given) | 99.5 |
| Cc1cccc(N2C(=O)CC(N3CCN(Cc4ccc(Cl)cc4)CC3)C2=O)c1 (stereo not given) | 94.7 |
| CS(=O)(=O)N(CC(=O)Nc1ccc2c(c1)OCCO2)Cc1ccccc1 | 107 |
| O=C(O)CC1SC(=Nc2cccc(C(F)(F)F)c2)NC1=O (stereo not given) | 104 |

| SMILES | viability [%] |
| --- | --- |
| CCOC(=O)Nc1sc(=S)n(C)c1C | 104 |
| CCCn1nc(NS(=O)(=O)c2ccccc2)c2cc3ccccc3nc21 | 76.5 |
| COc1ccc2[nH]c(=O)c(CN(Cc3cccs3)S(=O)(=O)c3cccc4nsnc34)cc2c1 | 59.2 |
| CC(C)C(c1nnnn1CC1CCCO1)N1CCN(Cc2ccc3c(c2)OCO3)CC1 (stereo not given) | 113 |
| COc1cc2c(cc1NC(=O)CN1CCN(S(=O)(=O)c3ccc(F)cc3)CC1)oc1ccccc12 | 66.4 |
| CCCn1c2c(c(O)c(C(=O)Nc3ccc(C)cn3)c1=O)CCCC2 | 96.8 |
| O=S(=O)(Nc1cccnc1)c1cc(Cl)ccc1Cl | 92.2 |
| CCN(CC(=O)Nc1ccc(S(N)(=O)=O)cc1)S(=O)(=O)c1cc(C)ccc1OC | 109 |
| O=S(=O)(NCC(c1cccnc1)N1CCN(c2ccccc2)CC1)c1cc(F)ccc1F (stereo not given) | 81.5 |
| Cc1ccc2oc(C(=O)Nc3c(C)n(C)n(-c4ccccc4)c3=O)c(C)c2c1 | 97.2 |
| C/C=C/c1ccc(OCCn2cncn2)c(OC)c1 | 95.6 |
| Cc1ccnc(SCCn2c(N3CCCCC3)nc3c2c(=O)n(C)c(=O)n3C)n1 | 93.9 |
| CCN(CC)S(=O)(=O)c1ccc(NC2c3ccccc3C(=O)N2CCN2CCOCC2)cc1 (stereo not given) | 85.2 |
| CCC(=O)OCCn1c(=O)c2cc3c(=O)n(CCOC(=O)CC)c(=O)c3cc2c1=O | 98.3 |
| Cc1cc(Br)ccc1NC(=O)CCN1C(=O)c2ccncc2C1=O | 86.1 |
| Cc1cc(C(=O)O)ccc1-n1c(C)ccc1C | 89.6 |
| Cc1nn(-c2ccc(F)cc2)c2sc(C(=O)OCC(=O)N3CCC(C)CC3)cc12 | 76.8 |
| CCOCCCNC(=O)C1CCN(C(=O)Nc2ccc(Cl)cc2)CC1 | 94.7 |
| CCOc1ccccc1NC(=O)CN(c1ccc(C)cc1)S(=O)(=O)c1c(C)noc1C | 68.3 |
| CC(C)(CO)NC(=O)CCCOc1ccc(Cl)cc1Cl | 84.5 |

Assay: H69AR cell proliferation blockers – human, duplicate replicates, primary screen (AID 580;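 active = viability at or under a set limit in both replicates, limit being median viability minus 3 SD, cut at about 48% in these data, passing the limit was not always enough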;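 also: 100% = mean luminescence of untreated wells and 0% = no signal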)
Settings: H69AR lung tumor cells viability, ATP luminescence, 72 h; at 10 µM; active compounds read low

| SMILES | viability |
| --- | --- |
| CN=C1CC(C)(C)CC(=O)/C1=C(/O)CCC(=O)NC | 102% |
| CC(C)(C)NC(=O)Cn1nnc(-c2cccs2)n1 | 92.2% |
| Nc1nnc(SCC(=O)N2CCc3ccccc32)n1-c1ccccc1 | 101% |
| O=C(CSc1ncnc2c1oc1ccccc12)Nc1ccccc1F | 90.5% |
| O=C(Nc1cccc(C(F)(F)F)c1)c1cccnc1N1CCCC1 | 95% |
| Cc1cc(C(F)(F)F)nn1Cc1ccc(C(=O)NCc2ccco2)o1 | 89.9% |
| O=C(C1CCCN(S(=O)(=O)c2cccnc2)C1)N1CCN(c2ccccn2)CC1 (stereo not given) | 98.7% |
| O=C(CCn1c(=S)[nH]c2cc3c(cc2c1=O)OCO3)N1CCN(C2CCCCC2)CC1 | 90% |
| CC(C)CC(=O)CN1C(=O)C2(OCCO2)c2ccccc21 | 89.6% |
| CNC(=O)CN(C#N)c1nc(N(C)C)nc(N(C)C)n1 | 92.8% |
| O=C(Oc1ccc2c(c1)CCC2)N1CCOCC1 | 95.6% |
| CCCn1c(N2CCN(CC(=O)Nc3ccc4c(c3)OCCO4)CC2)nc2ccccc21 | 88.9% |
| COCc1ccccc1Cn1cnc2c1c(=O)n(C)c(=O)n2C | 101% |
| O=C(Nc1ccc(N2CCOCC2)cc1)c1cc2ccccc2o1 | 85.7% |
| COc1ccc(N2C(=O)CC(NC3CC3)C2=O)cc1 (stereo not given) | 91.2% |
| COc1cccc(C(=O)NCc2nnc(SCC(=O)Nc3nccs3)n2-c2ccccc2)c1 | 97.9% |
| COCCCN1C(=O)C(O)=C(C(=O)c2ccco2)C1c1ccc(Br)cc1 (stereo not given) | 97.6% |
| Cc1cccc(N2C(=O)CC(N3CCN(Cc4ccc(Cl)cc4)CC3)C2=O)c1 (stereo not given) | 99.2% |
| CS(=O)(=O)N(CC(=O)Nc1ccc2c(c1)OCCO2)Cc1ccccc1 | 99.5% |
| O=C(O)CC1SC(=Nc2cccc(C(F)(F)F)c2)NC1=O (stereo not given) | 103% |

| SMILES | viability |
| --- | --- |
| CCOC(=O)Nc1sc(=S)n(C)c1C | 98% |
| CCCn1nc(NS(=O)(=O)c2ccccc2)c2cc3ccccc3nc21 | 120% |
| COc1ccc2[nH]c(=O)c(CN(Cc3cccs3)S(=O)(=O)c3cccc4nsnc34)cc2c1 | 5.33% (active) |
| CC(C)C(c1nnnn1CC1CCCO1)N1CCN(Cc2ccc3c(c2)OCO3)CC1 (stereo not given) | 95.3% |
| COc1cc2c(cc1NC(=O)CN1CCN(S(=O)(=O)c3ccc(F)cc3)CC1)oc1ccccc12 | 95.7% |
| CCCn1c2c(c(O)c(C(=O)Nc3ccc(C)cn3)c1=O)CCCC2 | 88% |
| O=S(=O)(Nc1cccnc1)c1cc(Cl)ccc1Cl | 82.8% |
| CCN(CC(=O)Nc1ccc(S(N)(=O)=O)cc1)S(=O)(=O)c1cc(C)ccc1OC | 114% |
| O=S(=O)(NCC(c1cccnc1)N1CCN(c2ccccc2)CC1)c1cc(F)ccc1F (stereo not given) | 86.4% |
| Cc1ccc2oc(C(=O)Nc3c(C)n(C)n(-c4ccccc4)c3=O)c(C)c2c1 | 104% |
| C/C=C/c1ccc(OCCn2cncn2)c(OC)c1 | 89.8% |
| Cc1ccnc(SCCn2c(N3CCCCC3)nc3c2c(=O)n(C)c(=O)n3C)n1 | 91.2% |
| CCN(CC)S(=O)(=O)c1ccc(NC2c3ccccc3C(=O)N2CCN2CCOCC2)cc1 (stereo not given) | 87% |
| CCC(=O)OCCn1c(=O)c2cc3c(=O)n(CCOC(=O)CC)c(=O)c3cc2c1=O | 87.2% |
| Cc1cc(Br)ccc1NC(=O)CCN1C(=O)c2ccncc2C1=O | 95.6% |
| Cc1cc(C(=O)O)ccc1-n1c(C)ccc1C | 93.2% |
| Cc1nn(-c2ccc(F)cc2)c2sc(C(=O)OCC(=O)N3CCC(C)CC3)cc12 | 102% |
| CCOCCCNC(=O)C1CCN(C(=O)Nc2ccc(Cl)cc2)CC1 | 102% |
| CCOc1ccccc1NC(=O)CN(c1ccc(C)cc1)S(=O)(=O)c1c(C)noc1C | 81% |
| CC(C)(CO)NC(=O)CCCOc1ccc(Cl)cc1Cl | 98.1% |
